Values after ≈ are worked out from the molar mass of the structure shown.
Test system: Candida parapsilosis
Assay: Antifungal activity against Candida parapsilosis ATCC 22019 at 35 degC after 48 hrs by broth microdilution test
Assay type: functional
Details: Lodderomyces parapsilosis, ATCC 22019, 48 h; read-out: MFC
Outline: (§1)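 Broth microdilution per NCCLS M27-A2. Stocks in 100% DMSO, diluted in RPMI 1640 with 0.165 M MOPS at pH 7.0; final range 0.25–128 µg/mL. Inoculum 1000–5000 cells/mL from SDA subcultures. […] C. parapsilosis ATCC22019 served as QC strain.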

Row | SMILES | MFC
1 | Cc1ccc(C(CCn2cncn2)Oc2ccc(Cl)cc2Cl)cc1 (stereo not given) | 64 µg/mL (≈ 177 µM)
2 | Clc1cc(Cl)cc(OC(CCn2ccnc2)c2ccccc2)c1 (stereo not given) | 4 µg/mL (≈ 11.5 µM)
3 | Cc1ccc(C(CCn2ccnc2)Oc2ccc(Cl)cc2Cl)cc1 (stereo not given) | 4 µg/mL (≈ 11.1 µM)
4 | Fc1ccc(C(CCn2ccnc2)Oc2c(Cl)cccc2Cl)cc1 (stereo not given) | 32 µg/mL (≈ 87.6 µM)

Same assay, conditions: Lodderomyces parapsilosis, ATCC 22019, 48 h; read-out: MIC

Row | MIC | SMILES
5 | 32 µg/mL (≈ 88.3 µM) | Cc1ccc(C(CCn2cncn2)Oc2ccc(Cl)cc2Cl)cc1 (stereo not given)
6 | 1 µg/mL (≈ 2.77 µM) | Cc1ccc(C(CCn2ccnc2)Oc2ccc(Cl)cc2Cl)cc1 (stereo not given)

The remaining lines, values behind:

Row | SMILES | MIC
7 | Cc1ccc(OC(Cn2ccnc2)c2ccc(Cl)cc2)cc1 (stereo not given) | 4 µg/mL (≈ 12.8 µM)
8 | Clc1cc(Cl)cc(OC(CCn2ccnc2)c2ccccc2)c1 (stereo not given) | 0.5 µg/mL (≈ 1.44 µM)
9 | Fc1ccc(C(CCn2ccnc2)Oc2c(Cl)cccc2Cl)cc1 (stereo not given) | 4 µg/mL (≈ 11 µM)

Test system: Arthrodermataceae
Assay: Antifungal activity against dermatophytes at 28 degC after 5 days by broth microdilution test
Details: not given

Row | SMILES | MFC90
10 | Cc1ccc(C(CCn2cncn2)Oc2ccc(Cl)cc2Cl)cc1 (stereo not given) | >128 µg/mL
11 | Clc1cc(Cl)cc(OC(CCn2ccnc2)c2ccccc2)c1 (stereo not given) | 16 µg/mL (≈ 46.1 µM)
12 | Cc1ccc(C(CCn2ccnc2)Oc2ccc(Cl)cc2Cl)cc1 (stereo not given) | 32 µg/mL (≈ 88.6 µM)
13 | Fc1ccc(C(CCn2ccnc2)Oc2c(Cl)cccc2Cl)cc1 (stereo not given) | 16 µg/mL (≈ 43.8 µM)

Same assay, conditions: Arthrodermataceae

Row | SMILES | MFC
14 | Cc1ccc(C(CCn2cncn2)Oc2ccc(Cl)cc2Cl)cc1 (stereo not given) | 122 µg/mL (≈ 336 µM)
15 | Clc1cc(Cl)cc(OC(CCn2ccnc2)c2ccccc2)c1 (stereo not given) | 15 µg/mL (≈ 43.2 µM)
16 | Cc1ccc(C(CCn2ccnc2)Oc2ccc(Cl)cc2Cl)cc1 (stereo not given) | 24 µg/mL (≈ 66.4 µM)
17 | Fc1ccc(C(CCn2ccnc2)Oc2c(Cl)cccc2Cl)cc1 (stereo not given) | 15 µg/mL (≈ 41.1 µM)

Test system: Arthrodermataceae
Assay: Antifungal activity against dermatophytes at 28 degC after 7 days by broth microdilution test
Assay type: functional
Details: 168 h
Outline: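 Ten clinical isolates (two M. canis, five M. gypseum, three T. mentagrophytes) tested by NCCLS M38-A broth microdilution in MOPS-buffered RPMI 1640, pH 7.0, over 0.25–128 µg/mL. Conidial/hyphal suspension from PDA slants (28 °C, 7 days) adjusted to 65–70% transmittance at OD530, then diluted 1:50.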

Row | MIC | MIC50 | MIC90 | SMILES
18 | 17.6 µg/mL (≈ 48.6 µM) | 16 µg/mL (≈ 44.2 µM) | 32 µg/mL (≈ 88.3 µM) | Cc1ccc(C(CCn2cncn2)Oc2ccc(Cl)cc2Cl)cc1 (stereo not given)
19 | 12 µg/mL (≈ 33.2 µM) | 8 µg/mL (≈ 22.1 µM) | 16 µg/mL (≈ 44.3 µM) | Cc1ccc(C(CCn2ccnc2)Oc2ccc(Cl)cc2Cl)cc1 (stereo not given)

Continued, compound first:

Row | SMILES | MIC | MIC50 | MIC90
20 | Clc1cc(Cl)cc(OC(CCn2ccnc2)c2ccccc2)c1 (stereo not given) | 7.2 µg/mL (≈ 20.7 µM) | 8 µg/mL (≈ 23 µM) | 8 µg/mL (≈ 23 µM)
21 | Fc1ccc(C(CCn2ccnc2)Oc2c(Cl)cccc2Cl)cc1 (stereo not given) | 6.4 µg/mL (≈ 17.5 µM) | 8 µg/mL (≈ 21.9 µM) | 8 µg/mL (≈ 21.9 µM)

Test system: Candida albicans
Assay: Antifungal activity against Candida albicans ATCC 10261 at 35 degC after 48 to 96 hrs by broth microdilution test
Assay type: functional
Details: not given
Outline: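 Minimal fungicidal concentration for Candida. […] MFC is the lowest concentration allowing fewer than two colonies (99% killing).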

Row | SMILES | MFC50 | MFC90
22 | Cc1ccc(C(CCn2cncn2)Oc2ccc(Cl)cc2Cl)cc1 (stereo not given) | >128 µg/mL | >128 µg/mL
23 | Clc1cc(Cl)cc(OC(CCn2ccnc2)c2ccccc2)c1 (stereo not given) | 32 µg/mL (≈ 92.2 µM) | 64 µg/mL (≈ 184 µM)
24 | Cc1ccc(C(CCn2ccnc2)Oc2ccc(Cl)cc2Cl)cc1 (stereo not given) | 8 µg/mL (≈ 22.1 µM) | 16 µg/mL (≈ 44.3 µM)
25 | Fc1ccc(C(CCn2ccnc2)Oc2c(Cl)cccc2Cl)cc1 (stereo not given) | 32 µg/mL (≈ 87.6 µM) | 128 µg/mL (≈ 350 µM)

Same assay, conditions: Candida albicans, ATCC 10261; read-out: MFC

Row | SMILES | MFC
26 | Cc1ccc(OC(Cn2ccnc2)c2ccc(Cl)cc2)cc1 (stereo not given) | 32 µg/mL (≈ 102 µM)
27 | Cc1ccc(C(CCn2cncn2)Oc2ccc(Cl)cc2Cl)cc1 (stereo not given) | > 128 µg/mL
28 | Clc1cc(Cl)cc(OC(CCn2ccnc2)c2ccccc2)c1 (stereo not given) | 29.8 µg/mL (≈ 85.8 µM)
29 | Cc1ccc(C(CCn2ccnc2)Oc2ccc(Cl)cc2Cl)cc1 (stereo not given) | 8.4 µg/mL (≈ 23.3 µM)
30 | Fc1ccc(C(CCn2ccnc2)Oc2c(Cl)cccc2Cl)cc1 (stereo not given) | 78.9 µg/mL (≈ 216 µM)

Test system: Candida albicans
Assay: Antifungal activity against Candida albicans ATCC 10261 at 35 degC after 48 hrs by broth microdilution test
Assay type: functional
Details: Candida albicans, ATCC 10261, 48 h; read-out: MIC
Outline: as §1

Row | MIC | SMILES
31 | > 128 µg/mL | Cc1ccc(C(CCn2cncn2)Oc2ccc(Cl)cc2Cl)cc1 (stereo not given)
32 | 3.15 µg/mL (≈ 8.72 µM) | Cc1ccc(C(CCn2ccnc2)Oc2ccc(Cl)cc2Cl)cc1 (stereo not given)

Further lines, the compound ahead of its results:

Row | SMILES | MIC
33 | Cc1ccc(OC(Cn2ccnc2)c2ccc(Cl)cc2)cc1 (stereo not given) | 22.3 µg/mL (≈ 71.3 µM)
34 | Clc1cc(Cl)cc(OC(CCn2ccnc2)c2ccccc2)c1 (stereo not given) | 13.8 µg/mL (≈ 39.7 µM)
35 | Fc1ccc(C(CCn2ccnc2)Oc2c(Cl)cccc2Cl)cc1 (stereo not given) | 36.1 µg/mL (≈ 98.8 µM)

Same assay, conditions: Candida albicans, ATCC 10261, 48 h; read-out: MIC50

Row | MIC50 | SMILES
36 | > 128 µg/mL | Cc1ccc(C(CCn2cncn2)Oc2ccc(Cl)cc2Cl)cc1 (stereo not given)
37 | 4 µg/mL (≈ 11.1 µM) | Cc1ccc(C(CCn2ccnc2)Oc2ccc(Cl)cc2Cl)cc1 (stereo not given)

More lines, now with the values behind:

Row | SMILES | MIC50
38 | Cc1ccc(OC(Cn2ccnc2)c2ccc(Cl)cc2)cc1 (stereo not given) | 16 µg/mL (≈ 51.2 µM)
39 | Clc1cc(Cl)cc(OC(CCn2ccnc2)c2ccccc2)c1 (stereo not given) | 16 µg/mL (≈ 46.1 µM)
40 | Fc1ccc(C(CCn2ccnc2)Oc2c(Cl)cccc2Cl)cc1 (stereo not given) | 8 µg/mL (≈ 21.9 µM)

Same assay, conditions: Candida albicans, ATCC 10261, 48 h; read-out: MIC90

Row | MIC90 | SMILES
41 | > 128 µg/mL | Cc1ccc(C(CCn2cncn2)Oc2ccc(Cl)cc2Cl)cc1 (stereo not given)
42 | 4 µg/mL (≈ 11.1 µM) | Cc1ccc(C(CCn2ccnc2)Oc2ccc(Cl)cc2Cl)cc1 (stereo not given)

More lines, now with the values behind:

Row | SMILES | MIC90
43 | Cc1ccc(OC(Cn2ccnc2)c2ccc(Cl)cc2)cc1 (stereo not given) | 32 µg/mL (≈ 102 µM)
44 | Clc1cc(Cl)cc(OC(CCn2ccnc2)c2ccccc2)c1 (stereo not given) | 16 µg/mL (≈ 46.1 µM)
45 | Fc1ccc(C(CCn2ccnc2)Oc2c(Cl)cccc2Cl)cc1 (stereo not given) | 64 µg/mL (≈ 175 µM)

Test system: Arthrodermataceae
Assay: Antifungal activity against dermatophytes at 28 degC after 48 to 96 hrs by broth microdilution test
Details: not given

Row | SMILES | MFC50
46 | Cc1ccc(C(CCn2cncn2)Oc2ccc(Cl)cc2Cl)cc1 (stereo not given) | 32 µg/mL (≈ 88.3 µM)
47 | Clc1cc(Cl)cc(OC(CCn2ccnc2)c2ccccc2)c1 (stereo not given) | 16 µg/mL (≈ 46.1 µM)
48 | Cc1ccc(C(CCn2ccnc2)Oc2ccc(Cl)cc2Cl)cc1 (stereo not given) | 16 µg/mL (≈ 44.3 µM)
49 | Fc1ccc(C(CCn2ccnc2)Oc2c(Cl)cccc2Cl)cc1 (stereo not given) | 16 µg/mL (≈ 43.8 µM)

Test system: not listed separately
Assay: Cytotoxicity against human U937 cells assessed as reduction of cell viability after 24 hrs by MTT assay
Assay type: cell-based, U-937
Details: not given
Outline: (§2)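 U937 and K562 cells, from ATCC, plated at 5 × 10^4/mL in phenol-red-free RPMI-1640 with 20% FBS and penicillin/streptomycin. Compounds added 2 h later at 25–100 µg/mL, then 24 h at 37 °C. MTT at 1 mg/mL for 3 h, formazan dissolved in isopropanol with 0.1 N HCl, absorbance read at 570 nm. CC50 is the concentration reducing viability by 50% versus the drug-free control.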

Row | SMILES | CC50 at 24 h
50 | Cc1ccc(OC(Cn2ccnc2)c2ccc(Cl)cc2)cc1 (stereo not given) | 150 µM
51 | Cc1ccc(C(CCn2ccnc2)Oc2ccc(Cl)cc2Cl)cc1 (stereo not given) | 150 µM

Test system: not listed separately
Assay: Cytotoxicity against human K562 cells after assessed as reduction of cell viability 24 hrs by MTT assay
Assay type: cell-based
Details: not given
Outline: as §2

Row | SMILES | CC50 at 24 h
52 | Cc1ccc(OC(Cn2ccnc2)c2ccc(Cl)cc2)cc1 (stereo not given) | 99 µM
53 | Cc1ccc(C(CCn2ccnc2)Oc2ccc(Cl)cc2Cl)cc1 (stereo not given) | 97 µM

Reference: ChEMBL document CHEMBL1157464, “1-[(3-Aryloxy-3-aryl)propyl]-1H-imidazoles, new imidazoles with potent activity against Candida albicans and dermatophytes. Synthesis, structure-activity relationship, and molecular modeling studies” (J Med Chem, 2008)
